Results on 3 compounds are retold here after paper PMC9357092 (Clinical Cancer Research, 2022).

Each structure is given as a SMILES string. Several values for one entry are separate records, joined by “and”; a condition that tells them apart may be missing. Identical values can stand only once. Like-named read-outs stand apart in the source and are kept apart here.

A short description of series [1]: Observed clinical plasma, CSF and brain metastasis pharmacokinetics in patients. Format: in vivo, human.
The nature of series [2]: Bidirectional transwell permeability, parental MDCKII monolayer. The following applies: dog, MDCK, pH 7.4, Intrinsic passive transcellular permeability (Papp,A-B/λ), unbound and unionized drug. Format: in vitro ADME.
A short description of series [3]: Binding to human brain tissue. Format: in vitro ADME. Conditions: pooled human brain tissue.
Series [4] in a line: Binding to human plasma proteins. Conditions: pooled human plasma. Format: in vitro ADME.
Series [5] is described as follows: In vitro metabolism in pooled human intestine microsomes. Format: in vitro ADME. The gist of the method:
(§1)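 Test compound (0.5 to 50 μmol/L) incubated with pooled human microsomes (0.4 mg/mL) at 37°C for 30 minutes. Overall drug disappearance velocity plotted against initial concentration and fitted to the Michaelis–Menten equation by nonlinear regression. Intrinsic clearance was taken as Vmax/Km.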

Series [6] can be described thus: In vitro metabolism in pooled human liver microsomes. Format: in vitro ADME. The essentials:
as §1
Background: Liver microsomes are a subcellular fraction often used to study metabolism.

For series [7], the system named is HER2-positive breast cancer. Conditions: cited from earlier work; for Cumulative incidence of intervention for CNS metastases: NALA phase III, each drug plus capecitabine, P = 0.043; for CNS objective response rate, monotherapy: pretreated HER2-positive breast cancer patients with progressive brain metastases.
The conditions of series [8]: cited from earlier work; for Observed CSF concentration (mean) / Observed CSF Kp,uu, geometric mean: 13 patients; for Observed CSF concentration (mean): 300 mg twice daily with trastuzumab and capecitabine, 2-5 hours postdosing.
Series [9] in a line: Blood-to-plasma partition ratio. Format: in vitro ADME. The following applies: blood and plasma.
Series [10] in a line: Whole-body-4Brain PBPK model simulation of plasma and CNS pharmacokinetics. Also noted: species or system human. The following applies: PBPK input; for fa: assigned based on observed data; for Ka: first-order absorption rate constant; for Ka / Lag time: observed.
On the set-up of series [11]: species or system human. Conditions: IVIVE predicted.
Another series addresses HER2 kinase. Conditions: read-out: IC50 for inhibition of HER2 kinase; ADP-Glo assay; cited from earlier work. (In ADP-Glo the light output rises with the ADP produced.)

With `CS(=O)(=O)CCNCc1ccc(-c2ccc3ncnc(Nc4ccc(OCc5cccc(F)c5)c(Cl)c4)c3c2)o1` [lapatinib], the “Estimated CSF Kp,uu from observed data” value in series [1] (two patients, assuming fraction unbound in plasma 0.014, data of ref 27) was 0.092. Moreover, in series [2], the Papp A→B at 1 h, 1 μmol/L was 4.14 ×10⁻⁶ cm/s. Moreover, the unbound share (fraction unbound) in series [3] stood at 0.0004. This compound registered a free fraction (fraction unbound) in series [4] of 0.014. In series [5], this compound registered a microsomal CLint of 5.66 µL/min/mg. Besides, the intrinsic clearance (microsomal CLint) in series [6] is 22.8 µL/min/mg. Further, in series [7], the “Cumulative incidence of intervention for CNS metastases” value was 29.2%; the “CNS response rate, combined with stereotactic radiosurgery” value was 75%; the “CNS response rate, combined with whole-brain radiation therapy” value is 79%; the “CNS objective response rate, monotherapy” value is 6%.
`CCOc1cc2ncc(C#N)c(Nc3ccc(OCc4ccccn4)c(Cl)c3)c2cc1NC(=O)/C=C/CN(C)C` [neratinib]: the “Unbound plasma concentration corresponding to observed total” value in series [1] (2 patients, assuming fraction unbound in plasma 0.007, data of ref 28) was 0.43 nM and 0.67 nM. Moreover, the Papp A→B at 1 h, 1 μmol/L in [2] came to […]. The “Observed total plasma concentration” value in series [8] (2 patients, 240 mg once daily) was […]. Besides, the fraction unbound in series [3] was 0.004. Moreover, the blood plasma ratio in series [9] came out at […]. Further, in series [10], the fa was 0.2, the Ka is on record as 0.25 and the Lag time is recorded as 0.8 h. Further, in series [11], the “Ratio of BBB passive clearance (PSB) to active efflux clearance (CLefflux,BBB)” value is reported as […]. The compound further yielded a fraction unbound in series [4] of […]. Further, in [5], the intrinsic clearance (microsomal CLint) amounted to 24.6 µL/min/mg. Moreover, the intrinsic metabolic clearance (microsomal CLint) in series [6] is 39 µL/min/mg. Besides, in [7] (ExteNET, 240 mg once daily, 1 year, 95% CI 0.46-0.84), the “Disease-free survival vs placebo, HR” value is listed as 0.63. Also, in series [7] (ExteNET, 240 mg once daily, 1 year), the “Cumulative incidence of CNS metastases vs placebo” value was “no statistically significant difference”. In addition, in series [7], the “Cumulative incidence of intervention for CNS metastases” value is given as 22.8% and the “CNS objective response rate, monotherapy” value is 8%. Also, the “Time to CNS metastases, hazard ratio” value in series [7] (NEfERT-T, neratinib plus paclitaxel vs trastuzumab plus paclitaxel, 95% CI 0.26-0.78) is given as […]. Besides, the “Incidence of symptomatic or progressive CNS recurrence” value in series [7] (NEfERT-T, neratinib plus paclitaxel vs trastuzumab plus paclitaxel) is listed as 8.3%. The IC50 on HER2 kinase is […].
As for `Cc1cc(Nc2ncnc3ccc(NC4=NC(C)(C)CO4)cc23)ccc1Oc1ccn2ncnc2c1` [tucatinib], in series [2], the Papp A→B at 1 h, 1 μmol/L worked out at 13.3 ×10⁻⁶ cm/s. In series [8] (cycle 1 day 1), the “Observed CSF concentration (mean)” value is 10.9 nmol/L and the “Observed CSF Kp,uu, geometric mean” value is 0.51. For the same compound, in series [8] (cycle 2 day 1), the “Observed CSF concentration (mean)” value is given as 21.6 nmol/L and the “Observed CSF Kp,uu, geometric mean” value is reported as 0.76. The compound also registered an unbound share (fraction unbound) in [3] of 0.015. Further, the blood plasma ratio in [9] is 0.93. Moreover, in series [10], the fa is 0.5, the Ka is given as 0.8 and the Lag time was 0.6 h. For the same compound, the “Ratio of BBB passive clearance (PSB) to active efflux clearance (CLefflux,BBB)” value in [11] is on record as 0.83. This compound also returned a free fraction (fraction unbound) in [4] of 0.03. The compound also yielded an intrinsic clearance (microsomal CLint) in series [5] of 4.5 µL/min/mg. Moreover, the intrinsic metabolic clearance (microsomal CLint) in series [6] stood at 41.8 µL/min/mg. The “Risk of intracranial progression or death, HR” value in [7] (HER2CLIMB, tucatinib added to trastuzumab and capecitabine, 95% CI 0.22-0.48) is given as 0.32. In series [7] (HER2CLIMB, tucatinib added to trastuzumab and capecitabine, 95% CI 0.40-0.85), the “Risk of death, HR” value is on record as 0.58. Besides, on HER2 kinase, the half-inhibitory concentration (IC50) was 6.9 nM.

The term Papp A→B denotes the apparent permeability from the apical to the basolateral side of a cell layer. The fraction unbound is the share of the substance not bound to proteins or other matrix. For orientation: microsomal CLint means a measure of how fast metabolising enzymes remove a compound, apart from limits set by blood flow. Low values mean greater metabolic stability, high ones faster metabolism. A word on the IC50: it is the midpoint of a concentration-inhibition curve.
